Measured values from ChEMBL document CHEMBL1156480, “Insensitivity to Abeta42-lowering nonsteroidal anti-inflammatory drugs and gamma-secretase inhibitors is common among aggressive presenilin-1 mutations” (J Biol Chem, 2007).

Legend:
Format in all cases: cell-based
Design in all cases: scale not given: the % may be the effect or the level left
[1] = target: Presenilin-1 (Homo sapiens) (UniProt P49768); test: Reduction of human wild type PS1-induced amyloid beta-40 level in CHO cells overexpressing human APP751 at 100 nM after 24 hrs by liquid phase electrochemiluminescence assay relative to control
CHO [2] = test: Reduction of human PS1 delta exon9 mutant-induced amyloid beta-42 level in CHO cells overexpressing human APP751 at 250 nM after 24 hrs by liquid phase electrochemiluminescence assay relative to control
Method in brief: (§1)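 APP751 CHO cells stably expressing PS1-ΔExon9, PS1-L166P or PS1-WT, cultured in parallel in serum-containing medium. Treated 24 h with increasing γ-secretase inhibitor concentrations or DMSO. Conditioned-media Abeta40/Abeta42 quantified by LPECL against synthetic peptide standards (16–2000 pg/ml). Duplicates normalized to DMSO. n = 3, one-way ANOVA with Dunnett's test versus PS1-WT.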

[3] = target: Presenilin-1 (Homo sapiens) (UniProt P49768); test: Reduction of human wild type PS1-induced amyloid beta-42 level in CHO cells overexpressing human APP751 at 250 nM after 24 hrs by liquid phase electrochemiluminescence assay relative to control
[4] = test system: Presenilin-1 (Homo sapiens), P49768 [L166P]; test: Reduction of human PS1 L166P mutant-induced amyloid beta-42 level in CHO cells overexpressing human APP751 at 500 nM after 24 hrs by liquid phase electrochemiluminescence assay relative to control; method in brief: as §1
[5] = target: Presenilin-1 (Homo sapiens) (UniProt P49768); test: Reduction of human wild type PS1-induced amyloid beta-42 level in CHO cells overexpressing human APP751 at 500 nM after 24 hrs by liquid phase electrochemiluminescence assay relative to control
CHO [6] = test: Reduction of human PS1 delta exon9 mutant-induced amyloid beta-42 level in CHO cells overexpressing human APP751 at 100 nM after 24 hrs by liquid phase electrochemiluminescence assay relative to control; method in brief: as §1
[7] = test system: Presenilin-1 (Homo sapiens), P49768 [L166P]; test: Reduction of human PS1 L166P mutant-induced amyloid beta-40 level in CHO cells overexpressing human APP751 at 100 nM after 24 hrs by liquid phase electrochemiluminescence assay relative to control; method in brief: as §1
[8] = test system: Presenilin-1 (Homo sapiens), P49768 [L166P]; test: Reduction of human PS1 L166P mutant-induced amyloid beta40 level in CHO cells overexpressing human APP751 at 500 nM after 24 hrs by liquid phase electrochemiluminescence assay relative to control; method in brief: as §1
[9] = target: Presenilin-1 (Homo sapiens) (UniProt P49768); test: Reduction of human wild type PS1-induced amyloid beta-40 level in CHO cells overexpressing human APP751 at 500 nM after 24 hrs by liquid phase electrochemiluminescence assay relative to control
[10] = test system: Presenilin-1 (Homo sapiens), P49768 [L166P]; test: Reduction of human PS1 L166P mutant-induced amyloid beta-40 level in CHO cells overexpressing human APP751 at 250 nM after 24 hrs by liquid phase electrochemiluminescence assay relative to control; method in brief: as §1
[11] = test system: Presenilin-1 (Homo sapiens), P49768 [L166P]; test: Reduction of human PS1 L166P mutant-induced amyloid beta-42 level in CHO cells overexpressing human APP751 at 100 nM after 24 hrs by liquid phase electrochemiluminescence assay relative to control; method in brief: as §1
CHO [12] = test: Reduction of human PS1 delta exon9 mutant-induced amyloid beta-40 level in CHO cells overexpressing human APP751 at 100 nM after 24 hrs by liquid phase electrochemiluminescence assay relative to control; method in brief: as §1
[13] = target: Presenilin-1 (Homo sapiens) (UniProt P49768); test: Reduction of human wild type PS1-induced amyloid beta-40 level in CHO cells overexpressing human APP751 at 250 nM after 24 hrs by liquid phase electrochemiluminescence assay relative to control
CHO [14] = test: Reduction of human PS1 delta exon9 mutant-induced amyloid beta-42 level in CHO cells overexpressing human APP751 at 500 nM after 24 hrs by liquid phase electrochemiluminescence assay relative to control
[15] = target: Presenilin-1 (Homo sapiens) (UniProt P49768); test: Reduction of human wild type PS1-induced amyloid beta-42 level in CHO cells overexpressing human APP751 at 100 nM after 24 hrs by liquid phase electrochemiluminescence assay relative to control
[16] = test system: Presenilin-1 (Homo sapiens), P49768 [L166P]; test: Reduction of human PS1 L166P mutant-induced amyloid beta-42 level in CHO cells overexpressing human APP751 at 250 nM after 24 hrs by liquid phase electrochemiluminescence assay relative to control; method in brief: as §1
CHO [17] = test: Reduction of human PS1 delta exon9 mutant-induced amyloid beta-40 level in CHO cells overexpressing human APP751 at 250 nM after 24 hrs by liquid phase electrochemiluminescence assay relative to control; method in brief: as §1
CHO [18] = test: Reduction of human PS1 delta exon9 mutant-induced amyloid beta-40 level in CHO cells overexpressing human APP751 at 500 nM after 24 hrs by liquid phase electrochemiluminescence assay relative to control; method in brief: as §1
[19] = test system: Presenilin-1 (Homo sapiens), P49768 [M292D,M146L]; test: Reduction of human PS1 M292D/M146L mutant-induced amyloid beta42 level in CHO cells overexpressing human APP751 at 60 uM after 24 hrs by liquid phase electrochemiluminescence assay relative to control
[20] = test system: Presenilin-1 (Homo sapiens), P49768 [L166P]; test: Reduction of human PS1 L166P mutant-induced amyloid beta42 level in CHO cells overexpressing human APP751 at 60 uM after 24 hrs by liquid phase electrochemiluminescence assay relative to control
CHO [21] = test: Reduction of human PS1 delta exon9 mutant-induced amyloid beta-42 level in CHO cells overexpressing human APP751 at 60 uM after 24 hrs by liquid phase electrochemiluminescence assay relative to control
[22] = target: Presenilin-1 (Homo sapiens) (UniProt P49768); test: Reduction of human wild type human PS1-induced amyloid beta-42 level in CHO cells overexpressing human APP751 at 60 uM after 24 hrs by liquid phase electrochemiluminescence assay relative to control
CHO [23] = test: Reduction of human PS1 delta 291 to 319 deletion mutant-induced amyloid beta-42 level in CHO cells overexpressing human APP751 at 60 uM after 24 hrs by liquid phase electrochemiluminescence assay relative to control
[24] = test system: Presenilin-1 (Homo sapiens), P49768 [M292D]; test: Reduction of human PS1 M292D mutant-induced amyloid beta-42 level in CHO cells overexpressing human APP751 at 30 uM after 24 hrs by liquid phase electrochemiluminescence assay relative to control
[25] = test system: Presenilin-1 (Homo sapiens), P49768 [G384A]; test: Reduction of human PS1 G384A mutant-induced amyloid beta42 level in CHO cells overexpressing human APP751 at 30 uM after 24 hrs by liquid phase electrochemiluminescence assay relative to control
[26] = test system: Presenilin-1 (Homo sapiens), P49768 [G384A]; test: Reduction of human PS1 G384A mutant-induced amyloid beta42 level in CHO cells overexpressing human APP751 at 60 uM after 24 hrs by liquid phase electrochemiluminescence assay relative to control
[27] = test system: Presenilin-1 (Homo sapiens), P49768 [M292D,M146L]; test: Reduction of human PS1 M292D/M146L mutant-induced amyloid beta-42 level in CHO cells overexpressing human APP751 at 30 uM after 24 hrs by liquid phase electrochemiluminescence assay relative to control
[28] = test system: Presenilin-1 (Homo sapiens), P49768 [M292D]; test: Reduction of human PS1 M292D mutant-induced amyloid beta42 level in CHO cells overexpressing human APP751 at 60 uM after 24 hrs by liquid phase electrochemiluminescence assay relative to control
[29] = test system: Presenilin-1 (Homo sapiens), P49768 [S290C]; test: Reduction of human PS1 S290C mutant-induced amyloid beta-42 level in CHO cells overexpressing human APP751 at 30 uM after 24 hrs by liquid phase electrochemiluminescence assay relative to control
CHO [30] = test: Reduction of human PS1 delta 291 to 319 deletion mutant-induced amyloid beta-42 level in CHO cells overexpressing human APP751 at 30 uM after 24 hrs by liquid phase electrochemiluminescence assay relative to control
[31] = test system: Presenilin-1 (Homo sapiens), P49768 [L166P]; test: Reduction of human PS1 L166P mutant-induced amyloid beta42 level in CHO cells overexpressing human APP751 at 30 uM after 24 hrs by liquid phase electrochemiluminescence assay relative to control
[32] = test system: Presenilin-1 (Homo sapiens), P49768 [P117L]; test: Reduction of human PS1 P117L mutant-induced amyloid beta42 level in CHO cells overexpressing human APP751 at 60 uM after 24 hrs by liquid phase electrochemiluminescence assay relative to control
[33] = test system: Presenilin-1 (Homo sapiens), P49768 [S290C]; test: Reduction of human PS1 S290C mutant-induced amyloid beta-42 level in CHO cells overexpressing human APP751 at 60 uM after 24 hrs by liquid phase electrochemiluminescence assay relative to control
CHO [34] = test: Reduction of human PS1 delta exon9 mutant-induced amyloid beta-42 level in CHO cells overexpressing human APP751 at 30 uM after 24 hrs by liquid phase electrochemiluminescence assay relative to control
[35] = target: Presenilin-1 (Homo sapiens) (UniProt P49768); test: Reduction of wild type human PS1-induced amyloid beta42 level in CHO cells overexpressing human APP751 at 30 uM after 24 hrs by liquid phase electrochemiluminescence assay relative to control
[36] = test system: Presenilin-1 (Homo sapiens), P49768 [P117L]; test: Reduction of human PS1 P117L mutant-induced amyloid beta42 level in CHO cells overexpressing human APP751 at 30 uM after 24 hrs by liquid phase electrochemiluminescence assay relative to control
[37] = test system: Presenilin-1 (Homo sapiens), P49768 [S290C,M292D]; test: Reduction of human PS1 S290C/M292D mutant-induced amyloid beta-42 level in CHO cells overexpressing human APP751 at 30 uM after 24 hrs by liquid phase electrochemiluminescence assay relative to control

CC(C)C[C@H](NC(=O)C(Cc1ccccc1)C[C@@H](O)[C@H](Cc1ccccc1)NC(=O)OC(C)(C)C)C(=O)N[C@@H](Cc1ccccc1)C(N)=O (single isomer, unassigned)
Activity [1]: 8.1%
Activity (CHO [2]): 54.5%
Activity [3]: 3.28%
Activity [4]: 34.2%
Activity [5]: 2.59%
Activity (CHO [6]): 98.3%
Activity [7]: 41.5%
Activity [8]: 13.1%
Activity [9]: 1.92%
Activity [10]: 20.6%
Activity [11]: 62.3%
Activity (CHO [12]): 86.3%
Activity [13]: 2.95%
Activity (CHO [14]): 34.1%
Activity [15]: 11.3%
Activity [16]: 44.1%
Activity (CHO [17]): 54%
Activity (CHO [18]): 33.4%

CSc1ccc(/C=C2/C(C)=C(CC(=O)O)c3cc(F)ccc32)cc1
Activity [19]: 58.5%
Activity [20]: 99.2%
Activity (CHO [21]): 99.5%
Activity [22]: 61.6%
Activity (CHO [23]): 82.7%
Activity [24]: 89.5%
Activity [25]: 95.1%
Activity [26]: 90.3%
Activity [27]: 73.2%
Activity [28]: 73.9%
Activity [29]: 83.8%
Activity (CHO [30]): 88.7%
Activity [31]: 99.5%
Activity [32]: 88.5%
Activity [33]: 65.9%
Activity (CHO [34]): 99.7%
Activity [35]: 78.2%
Activity [36]: 100%
Activity [37]: 82.4%
